PMC7066653 (ACS Omega, 2020)
Values after ≈ are worked out from the molar mass of the structure shown.

Experiments:
[1] = 9 (b3); cited from earlier work
[2] = Aqueous solubility of ATXP and ATX at 25 °C, by HPLC; type: physicochemical; details: for solubility at 1 h: 25 °C, thermodynamic from solid
Method in brief: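 Excess solid was added to 1 mL of ultrapure water, 0.9% NaCl (pH 7.4) or PBS (pH 7.4) and held at 25 °C. Samples were taken at 1, 24 and 48 h, filtered (0.22 μm) and quantified by HPLC (C18; 75% methanol/water with 1% TFA; 1 mL/min; 350 nm). Experiments were repeated three times and reported as mean ± SD.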

[3] = tested on: focal cerebral ischemia-reperfusion injury (MCAO); set-up: species or system Sprague-Dawley rats; details: rat, in vivo
[4] = tested on: focal cerebral ischemia-reperfusion injury (MCAO); experiment: Neurological deficit; type: in vivo, Sprague-Dawley rats; details: edaravone 6 mg/kg iv, single dose, P = 0.4298

SMILES: COc1ccc(-c2cc(=S)ss2)cc1 [ATT, Anethol trithione]
- water solubility [1]: 0.38 µg/mL (≈ 1.58 µM)

SMILES: Oc1ccc(-c2cc(=S)ss2)cc1 [ATX, 5-(4-hydroxyphenyl)-3H-1,2-dithiole3-thione]
- solubility at 1 h ([2]; 0.9% NaCl solution, pH 7.4, saline or isotonic): < 0.8 µg/mL
- solubility at 1 h ([2]; PBS, pH 7.4, aqueous buffer): < 0.8 µg/mL
- solubility at 1 h ([2]; ultrapure water, water): 0.8 ± 0.02 µg/mL (≈ 3.53 µM)

SMILES: CC1=NN(c2ccccc2)C(=O)C1 [edaravone]
- infarct volume vs vehicle [3]: significant reductions in infarct volume
- solubility in saline, in words ([2]; saline (0.9%)): freely soluble
- neurological deficit score, 24 h vs 0 h after reperfusion [4]: did not exhibit increased neurological scores
